Measured values reported in ChEMBL document CHEMBL3621143, “Discovery of BMS-641988, a Novel Androgen Receptor Antagonist for the Treatment of Prostate Cancer” (ACS Med Chem Lett, 2015).

Tests used:
[1] = Drug metabolism in dog hepatocytes assessed per 10^6 cells; format: ADME, cell-based, Canis lupus familiaris, Hepatocyte
In short: (§1)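 Metabolic rate in mouse, rat, dog, monkey and human hepatocyte incubations, expressed as pmol/min/10^6 cells.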

Androgen receptor = molecular target: T1, Androgen receptor (Homo sapiens, UniProt P10275); assay: Displacement of [3H]-DHT from androgen receptor in human MDA-MB-453 cells after 90 mins by TopCount analysis; format: cell-based
T1 sequence (P10275 whole entry): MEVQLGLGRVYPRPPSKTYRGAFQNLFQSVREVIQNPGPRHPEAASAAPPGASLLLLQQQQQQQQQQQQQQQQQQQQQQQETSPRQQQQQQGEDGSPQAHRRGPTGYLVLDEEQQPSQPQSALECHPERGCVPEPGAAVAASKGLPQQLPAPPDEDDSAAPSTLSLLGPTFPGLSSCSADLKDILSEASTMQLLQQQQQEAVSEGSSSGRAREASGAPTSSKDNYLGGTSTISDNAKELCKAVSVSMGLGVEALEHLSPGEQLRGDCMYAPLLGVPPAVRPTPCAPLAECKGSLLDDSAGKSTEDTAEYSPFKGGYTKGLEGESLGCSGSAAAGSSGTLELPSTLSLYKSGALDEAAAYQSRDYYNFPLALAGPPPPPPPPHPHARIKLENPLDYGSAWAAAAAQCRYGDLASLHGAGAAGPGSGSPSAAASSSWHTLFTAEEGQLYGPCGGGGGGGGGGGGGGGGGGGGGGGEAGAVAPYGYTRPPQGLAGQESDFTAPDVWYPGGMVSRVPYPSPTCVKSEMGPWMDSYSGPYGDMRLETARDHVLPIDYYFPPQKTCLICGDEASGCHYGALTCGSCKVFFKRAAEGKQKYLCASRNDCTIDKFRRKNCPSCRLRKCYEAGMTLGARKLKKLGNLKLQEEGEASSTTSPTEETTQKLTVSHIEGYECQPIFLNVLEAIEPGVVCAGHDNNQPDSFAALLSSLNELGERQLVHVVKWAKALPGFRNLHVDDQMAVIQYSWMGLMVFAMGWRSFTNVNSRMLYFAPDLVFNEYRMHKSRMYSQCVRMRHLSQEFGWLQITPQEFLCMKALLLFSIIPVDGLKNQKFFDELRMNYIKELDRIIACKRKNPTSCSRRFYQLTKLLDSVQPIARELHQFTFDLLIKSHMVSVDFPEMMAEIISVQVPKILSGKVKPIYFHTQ

[2] = Oral bioavailability in rat at 10 mg/kg; format: ADME, organism-based; conditions: in vivo
In short: (§2)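 Single IV and oral doses in mouse and rat (IV 5, PO 10 mg/kg) and dog (IV 1, PO 2 mg/kg). Half-life, clearance, AUC0-∞ (µM*h) and %F derived from the plasma profiles.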

[3] = Fraction unbound in mouse plasma by equilibrium dialysis method; format: ADME, cell-free
In short: (§3)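 Plasma protein binding measured by equilibrium dialysis in mouse, rat, dog and human plasma, reported as % free.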

Cytochrome P450 2C9 = Cytochrome P450 2C9 (Homo sapiens, UniProt P11712); assay: Inhibition of human CYP2C9; format: ADME
Rattus norvegicus = assay: In vivo antagonist activity at androgen receptor in immature Sprague-Dawley rat prostate weight model assessed as testosterone propionate-induced weight of seminal vesicles over full body weight at 10 mg/kg, po qd administered for 4 days; format: functional; set-up: scale not given: the % may be the effect or the level left
In short: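 Immature rat prostate weight PK/PD model. Oral dosing once daily at 1 or 10 mg/kg for 4 days. Seminal vesicle weight expressed as % of full body weight, n=3, scaled so testosterone-treated control = 100% and sham = 10%.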

Cytochrome P450 2B6 = molecular target: T2, Cytochrome P450 2B6 (Homo sapiens, UniProt P20813); assay: Inhibition of human CYP2B6; format: ADME
T2 sequence (P20813 whole entry): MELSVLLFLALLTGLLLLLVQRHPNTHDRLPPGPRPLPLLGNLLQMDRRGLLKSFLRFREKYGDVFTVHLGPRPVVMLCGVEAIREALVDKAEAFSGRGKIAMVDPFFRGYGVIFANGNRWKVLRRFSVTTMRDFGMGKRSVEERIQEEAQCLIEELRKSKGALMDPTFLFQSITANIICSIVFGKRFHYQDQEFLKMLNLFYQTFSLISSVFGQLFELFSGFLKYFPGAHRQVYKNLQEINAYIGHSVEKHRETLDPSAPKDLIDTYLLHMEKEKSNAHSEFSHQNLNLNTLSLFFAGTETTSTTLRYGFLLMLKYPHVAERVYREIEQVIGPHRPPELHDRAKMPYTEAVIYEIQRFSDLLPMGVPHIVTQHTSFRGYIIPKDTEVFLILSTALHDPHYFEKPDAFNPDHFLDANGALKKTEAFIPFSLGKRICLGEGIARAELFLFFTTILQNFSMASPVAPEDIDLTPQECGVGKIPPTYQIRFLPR

[4] = Half life in rat at 5 mg/kg, iv and 10 mg/kg, po; format: ADME, organism-based; conditions: in vivo; in short: as §2
hERG = hERG (Homo sapiens, UniProt Q12809); assay: Inhibition of human ERG at 30 uM relative to control
Cytochrome P450 1A2 = molecular target: T3, Cytochrome P450 1A2 (Homo sapiens, UniProt P05177); assay: Inhibition of human CYP1A2; format: ADME
T3 sequence (P05177 whole entry): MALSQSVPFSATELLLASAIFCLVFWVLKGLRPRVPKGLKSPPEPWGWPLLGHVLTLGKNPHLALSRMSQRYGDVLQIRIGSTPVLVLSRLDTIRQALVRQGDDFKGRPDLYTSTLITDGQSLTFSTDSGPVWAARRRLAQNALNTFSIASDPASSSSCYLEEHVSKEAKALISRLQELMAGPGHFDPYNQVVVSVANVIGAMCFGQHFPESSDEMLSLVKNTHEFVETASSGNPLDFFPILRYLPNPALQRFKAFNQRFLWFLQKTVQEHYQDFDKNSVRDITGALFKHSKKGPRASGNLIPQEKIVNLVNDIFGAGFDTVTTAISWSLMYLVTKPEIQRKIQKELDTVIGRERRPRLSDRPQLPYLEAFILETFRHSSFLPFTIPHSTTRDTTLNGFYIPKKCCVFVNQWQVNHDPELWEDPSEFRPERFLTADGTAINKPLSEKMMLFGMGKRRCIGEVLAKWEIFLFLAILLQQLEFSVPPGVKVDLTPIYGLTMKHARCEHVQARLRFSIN

[5] = Clearance in mouse at 5 mg/kg, iv and 10 mg/kg, po; format: ADME, organism-based; conditions: in vivo; in short: as §2
Hepatocyte = assay: Drug metabolism in rat hepatocytes assessed per 10^6 cells; format: ADME, cell-based; in short: as §1
[6] = Fraction unbound in rat plasma by equilibrium dialysis method; format: ADME, cell-free; in short: as §3
[7] = Fraction unbound in dog plasma by equilibrium dialysis method; format: ADME, cell-free, Canis lupus familiaris; in short: as §3
[8] = Plasma concentration in immature Sprague-Dawley rat prostate weight model at 10 mg/kg, po qd administered for 4 days measured 2 hrs post last dose on day 4; format: ADME, organism-based
In short: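 Immature rat prostate weight model, oral dosing once daily at 1 or 10 mg/kg for 4 days. Plasma drug concentration (µM) measured 2 hours post-dose on day 4, n=3.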

[9] = AUC (0 to infinity) in dog at 2 mg/kg, po; format: ADME, organism-based, Canis lupus familiaris; set-up: dose 2 mg/kg, time infinity, route oral; conditions: in vivo; in short: as §2

Sequence of Cytochrome P450 2C9 (P11712 whole entry): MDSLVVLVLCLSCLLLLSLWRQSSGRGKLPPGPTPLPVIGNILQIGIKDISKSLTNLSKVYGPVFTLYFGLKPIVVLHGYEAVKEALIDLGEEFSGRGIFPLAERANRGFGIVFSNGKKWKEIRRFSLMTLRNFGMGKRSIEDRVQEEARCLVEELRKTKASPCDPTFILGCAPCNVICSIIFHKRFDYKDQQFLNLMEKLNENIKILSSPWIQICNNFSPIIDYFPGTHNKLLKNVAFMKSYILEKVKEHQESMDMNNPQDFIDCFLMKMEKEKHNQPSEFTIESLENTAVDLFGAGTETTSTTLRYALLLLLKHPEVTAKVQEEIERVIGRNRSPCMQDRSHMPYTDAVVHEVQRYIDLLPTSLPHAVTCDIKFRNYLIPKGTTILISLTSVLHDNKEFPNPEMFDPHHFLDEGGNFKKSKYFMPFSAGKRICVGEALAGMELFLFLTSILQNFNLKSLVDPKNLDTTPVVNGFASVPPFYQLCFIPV
Sequence of hERG (Q12809 whole entry): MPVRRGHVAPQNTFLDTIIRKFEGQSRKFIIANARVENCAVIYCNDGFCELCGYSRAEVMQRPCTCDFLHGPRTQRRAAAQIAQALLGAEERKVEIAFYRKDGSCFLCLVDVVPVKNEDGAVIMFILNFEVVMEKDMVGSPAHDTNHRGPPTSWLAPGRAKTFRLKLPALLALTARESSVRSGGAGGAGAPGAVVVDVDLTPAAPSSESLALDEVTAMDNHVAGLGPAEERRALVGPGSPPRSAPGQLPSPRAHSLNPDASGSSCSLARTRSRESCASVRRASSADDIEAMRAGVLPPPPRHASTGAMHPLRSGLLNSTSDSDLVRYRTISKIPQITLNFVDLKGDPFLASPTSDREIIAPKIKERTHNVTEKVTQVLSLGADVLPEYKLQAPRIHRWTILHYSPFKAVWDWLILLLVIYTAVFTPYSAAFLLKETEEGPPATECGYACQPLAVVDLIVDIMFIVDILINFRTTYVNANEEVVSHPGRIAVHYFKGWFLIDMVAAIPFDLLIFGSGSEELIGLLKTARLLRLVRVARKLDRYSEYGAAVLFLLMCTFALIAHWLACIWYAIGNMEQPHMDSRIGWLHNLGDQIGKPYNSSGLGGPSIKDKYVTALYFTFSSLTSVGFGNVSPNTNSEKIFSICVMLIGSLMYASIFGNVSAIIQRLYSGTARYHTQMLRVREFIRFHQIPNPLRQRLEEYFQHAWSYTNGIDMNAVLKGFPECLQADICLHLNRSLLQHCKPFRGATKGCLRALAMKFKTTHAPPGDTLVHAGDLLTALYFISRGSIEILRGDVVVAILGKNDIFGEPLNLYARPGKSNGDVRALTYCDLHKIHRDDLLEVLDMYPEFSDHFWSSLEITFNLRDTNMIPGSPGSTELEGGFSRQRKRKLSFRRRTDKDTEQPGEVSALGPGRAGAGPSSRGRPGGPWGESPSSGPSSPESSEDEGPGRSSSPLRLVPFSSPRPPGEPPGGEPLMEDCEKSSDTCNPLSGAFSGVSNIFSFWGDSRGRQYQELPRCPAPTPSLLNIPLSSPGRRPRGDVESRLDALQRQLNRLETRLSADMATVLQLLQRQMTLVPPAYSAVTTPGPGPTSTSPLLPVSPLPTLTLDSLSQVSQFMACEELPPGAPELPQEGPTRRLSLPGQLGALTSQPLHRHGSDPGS

## CCS(=O)(=O)N[C@@H]1C[C@]2(C)O[C@]1(C)[C@@H]1C(=O)N(c3ccc(C#N)c(C(F)(F)F)c3)C(=O)[C@@H]12
[1]
  Drug metabolism: 3 pmol/min
Androgen receptor
  Ki: 1.7 nM
[2]
  bioavailability: 63.9%
[3]
  fraction unbound: 0.148
Cytochrome P450 2C9
  IC50: > 40 µM
Rattus norvegicus
  Activity: 26%
Cytochrome P450 2B6
  IC50: > 40 µM
[4]
  half-life: 222 min
hERG
  inhibition at 30 µM: 0%
Cytochrome P450 1A2
  IC50: > 40 µM
[5]
  clearance: 4.5 mL/min/kg
Hepatocyte
  Drug metabolism: 26 pmol/min
[6]
  fraction unbound: 0.106
[7]
  fraction unbound: 0.165
[8]
  concentration at 2 h: 4 µM
[9]
  AUC(0-inf): 160 µM·h
